From ChEMBL document CHEMBL2401735, “Synthesis and cytotoxicity of novel (thiazol-2-yl)hydrazine derivatives as promising anti-Candida agents” (Eur J Med Chem, 2013)
In brackets after ≈: the same amount, converted by molar mass.

Legend:
[Candida] sake = Anticandida activity against Candida sake clinical isolate assessed as growth inhibition after 24 hrs by broth microdilution method; format: functional; details: Fermentozyma sake
Outline: (§1)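 Clinical Candida isolates subcultured for purity and optimal growth before testing; compounds dissolved in DMSO. Broth microdilution per NCCLS in Sabouraud dextrose broth, serial dilutions, inoculum about 10³/mL, with growth control and medium-only control; 24 h incubation at 37 °C. MIC is the lowest concentration giving complete visible inhibition.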

[1] = Cytotoxicity against human Hep2 cells assessed as cell survival fraction at 100 ug/ml after 24 hrs by trypan blue exclusion assay (reference value: 97 to 98%); format: cell-based; details: HEp-2 cells, read-out: Survival
Candida tropicalis = assay: Anticandida activity against Candida tropicalis clinical isolate assessed as growth inhibition after 24 hrs by broth microdilution method; format: functional; outline: as §1
Klebsiella oxytoca = assay: Antibacterial activity against Klebsiella oxytoca assessed as growth inhibition after 18 to 22 hrs by broth microdilution method; format: functional
Outline: (§2)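 Bacterial isolates subcultured for purity, identified conventionally. Broth microdilution per NCCLS in Mueller-Hinton II broth; plates with growth control (no compound) and medium-only control, incubated 18-22 h at 35 °C. MIC taken as lowest concentration giving complete growth inhibition by unaided eye.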

Candida parapsilosis = assay: Anticandida activity against Candida parapsilosis clinical isolate assessed as growth inhibition after 24 hrs by broth microdilution method; format: functional; details: Lodderomyces parapsilosis; outline: as §1
Enterobacter sp. = assay: Antibacterial activity against Enterobacter spp. assessed as growth inhibition after 18 to 22 hrs by broth microdilution method; format: functional; outline: as §2
Proteus mirabilis = assay: Antibacterial activity against Proteus mirabilis assessed as growth inhibition after 18 to 22 hrs by broth microdilution method; format: functional; outline: as §2
[2] = Cytotoxicity against human Hep2 cells assessed as cell survival fraction at 0.05 ug/ml after 24 hrs by trypan blue exclusion assay (reference value: 97 to 98%); format: cell-based; details: HEp-2 cells, read-out: Survival
[3] = Cytotoxicity against human Hep2 cells assessed as cell survival fraction at 50 ug/ml after 24 hrs by trypan blue exclusion assay (reference value: 97 to 98%); format: cell-based; details: HEp-2 cells, read-out: Survival
[4] = Cytotoxicity against human Hep2 cells assessed as cell survival fraction at 10 ug/ml after 24 hrs by trypan blue exclusion assay (reference value: 97 to 98%); format: cell-based; details: HEp-2 cells, read-out: Survival
[5] = Cytotoxicity against human Hep2 cells assessed as cell survival fraction at 5 ug/ml after 24 hrs by trypan blue exclusion assay (reference value: 97 to 98%); format: cell-based; details: HEp-2 cells, read-out: Survival
Candida albicans = assay: Anticandida activity against Candida albicans clinical isolate assessed as growth inhibition after 24 hrs by broth microdilution method; format: functional; outline: as §1
Staphylococcus aureus = assay: Antibacterial activity against Staphylococcus aureus assessed as growth inhibition after 18 to 22 hrs by broth microdilution method; format: functional; outline: as §2
Pichia kudriavzevii = assay: Anticandida activity against Candida krusei clinical isolate assessed as growth inhibition after 24 hrs by broth microdilution method; format: functional; outline: as §1
[6] = Cytotoxicity against human Hep2 cells assessed as reduction of cell viability after 24 hrs by trypan blue exclusion assay; format: cell-based; details: HEp-2 cells
Outline: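 Hep2 cells in DMEM with 10% FBS, penicillin-streptomycin, 5% CO₂, 37 °C. Cells at 1 × 10⁵/mL exposed 24 h to seven concentrations (0.005-100 µg/mL), DMSO ≤0.5% final; controls were medium alone, DMSO, and 1 mM sodium nitroprusside. Cells scraped, allowed 30 min recovery, mixed 1:1 with 0.4% trypan blue, counted by hemocytometer by two operators.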

[7] = Cytotoxicity against human Hep2 cells assessed as cell survival fraction at 0.5 ug/ml after 24 hrs by trypan blue exclusion assay (reference value: 97 to 98%); format: cell-based; details: HEp-2 cells, read-out: Survival
[8] = Cytotoxicity against human Hep2 cells assessed as cell survival fraction at 0.005 ug/ml after 24 hrs by trypan blue exclusion assay (reference value: 97 to 98%); format: cell-based; details: HEp-2 cells, read-out: Survival
[9] = test system: Streptococcus alpha-hemolyticus; assay: Antibacterial activity against Streptococcus alpha-hemolyticus assessed as growth inhibition after 18 to 22 hrs by broth microdilution method
Enterococcus faecalis = assay: Antibacterial activity against […] assessed as growth inhibition after 18 to 22 hrs by broth microdilution method; format: functional; outline: as §2
Escherichia coli = assay: Antibacterial activity against Escherichia coli assessed as growth inhibition after 18 to 22 hrs by broth microdilution method; format: functional; outline: as §2
Nakaseomyces glabratus = assay: Anticandida activity against Candida glabrata clinical isolate assessed as growth inhibition after 24 hrs by broth microdilution method; format: functional; outline: as §1
Staphylococcus warneri = assay: Antibacterial activity against Staphylococcus warneri assessed as growth inhibition after 18 to 22 hrs by broth microdilution method; format: functional; outline: as §2

SMILES | MIC ([Candida] sake) [µg/mL] | viability at 24 h, 100 ug/ml [1] [%] | MIC (Candida tropicalis) [µg/mL] | MIC (Klebsiella oxytoca) [µg/mL] | MIC (Candida parapsilosis) [µg/mL] | MIC (Enterobacter sp.) [µg/mL] | MIC (Proteus mirabilis) [µg/mL] | viability at 24 h, 0.05 ug/ml [2] [%] | viability at 24 h, 50 ug/ml [3] [%] | viability at 24 h, 10 ug/ml [4] [%] | viability at 24 h, 5 ug/ml [5] [%] | MIC (Candida albicans) [µg/mL] | MIC (Staphylococcus aureus) [µg/mL] | MIC (Pichia kudriavzevii) [µg/mL] | CC50 at 24 h [6] [µg/mL] | MIC [9] [µg/mL] | MIC (Enterococcus faecalis) [µg/mL] | MIC (Escherichia coli) [µg/mL] | MIC (Nakaseomyces glabratus) [µg/mL] | MIC (Staphylococcus warneri) [µg/mL] | also measured
C/C(=N\Nc1nc(-c2ccc(Cl)cc2Cl)cs1)C1CCCCC1 | 2 (≈ 5.43 µM) | 0 | 2 (≈ 5.43 µM) | > 256 | 2 (≈ 5.43 µM) | > 256 | > 256 | 96 | 0 | 88 | 94 | 0.25 (≈ 0.679 µM) | > 256 | 2 (≈ 5.43 µM) | 42 (≈ 114 µM) | > 256 | > 256 | > 256 | 2 (≈ 5.43 µM) | > 256 | viability at 24 h, 0.5 ug/ml [7]: 95%; viability at 24 h, 0.005 ug/ml [8]: 97.2%
Clc1ccc(-c2csc(NN=C3CCCCCCC3)n2)c(Cl)c1 | 2 (≈ 5.43 µM) | 0 | 2 (≈ 5.43 µM) | > 256 | 8 (≈ 21.7 µM) | > 256 | > 256 | 93 | 0 | 87.5 | 90 | 0.5 (≈ 1.36 µM) | > 256 | 2 (≈ 5.43 µM) | 41 (≈ 111 µM) | > 256 | > 256 | > 256 | 2 (≈ 5.43 µM) | > 256 | viability at 24 h, 0.5 ug/ml [7]: 92.4%; viability at 24 h, 0.005 ug/ml [8]: 94%
CCC(CC)=NNc1nc(-c2ccc(OC)cc2)cs1 | 256 (≈ 885 µM) |  | 64 (≈ 221 µM) | > 256 | 256 (≈ 885 µM) | > 256 | > 256 |  |  |  |  | 16 (≈ 55.3 µM) | > 256 | 256 (≈ 885 µM) |  | > 256 | > 256 | > 256 | 32 (≈ 111 µM) | > 256 | 
COc1ccc(-c2csc(N/N=C(\C)CC(C)C)n2)cc1 | 16 (≈ 52.7 µM) |  | 16 (≈ 52.7 µM) | > 256 | 16 (≈ 52.7 µM) | > 256 | > 256 |  |  |  |  | 4 (≈ 13.2 µM) | > 256 | 16 (≈ 52.7 µM) |  | > 256 | > 256 | > 256 | 8 (≈ 26.4 µM) | > 256 | 
C=CCC/C(C)=N/Nc1nc(-c2ccc(OC)cc2)cs1 | 2 (≈ 6.64 µM) | 0 | 2 (≈ 6.64 µM) | > 256 | 2 (≈ 6.64 µM) | > 256 | > 256 | 91.2 | 0 | 72.4 | 84 | 0.5 (≈ 1.66 µM) | > 256 | 2 (≈ 6.64 µM) | 35 (≈ 116 µM) | > 256 | > 256 | > 256 | 0.5 (≈ 1.66 µM) | > 256 | viability at 24 h, 0.5 ug/ml [7]: 83%; viability at 24 h, 0.005 ug/ml [8]: 94%
CCCC/C(CC)=N/Nc1nc(-c2ccc(OC)cc2)cs1 | 2 (≈ 6.3 µM) | 0 | 2 (≈ 6.3 µM) | > 256 | 2 (≈ 6.3 µM) | > 256 | > 256 | 90.2 | 0 | 70.2 | 81 | 0.25 (≈ 0.788 µM) | > 256 | 2 (≈ 6.3 µM) | 35 (≈ 110 µM) | > 256 | > 256 | > 256 | 0.5 (≈ 1.58 µM) | > 256 | viability at 24 h, 0.5 ug/ml [7]: 84%; viability at 24 h, 0.005 ug/ml [8]: 93%
CCCCCC/C(C)=N/Nc1nc(-c2ccc(OC)cc2)cs1 | 16 (≈ 48.3 µM) |  | 32 (≈ 96.5 µM) | > 256 | 16 (≈ 48.3 µM) | > 256 | > 256 |  |  |  |  | 8 (≈ 24.1 µM) | > 256 | 16 (≈ 48.3 µM) |  | > 256 | > 256 | > 256 | 8 (≈ 24.1 µM) | > 256 | 
